In ChEMBL document CHEMBL1821664, “Sulfonamides as a new scaffold for hypoxia inducible factor pathway inhibitors” (Bioorg Med Chem Lett, 2011) one finds Activity and residual activity data, which are given here for 63 compounds.

The target in experiment [1] is T1, Hypoxia inducible factors; HIF-1-alpha, HIF-2-alpha (Homo sapiens, UniProt Q16665+Q99814). In words: Inhibition of hypoxia-induced HIF1 activation in human LN229 cells expressing HRE-AP reporter gene assessed as HRE remaining activity at 10 uM preincubated for 1 hr under normoxia condition followed by 24 hrs incubation under hypoxia condition by alkaline phosphatase reporter assay relative to control. It counts as cell-based. A digest of the protocol: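 LN229-HRE-AP cells pre-treated 1 h with compound or vehicle (1% DMSO), then 24 h in 1% O2 hypoxia incubator; cells lysed and alkaline phosphatase activity measured. Hits were compounds reducing hypoxic AP induction >50%; single assay.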
A general note: Reporter assays use an easily measured gene product as a stand-in for the process of interest.

For experiment [2], the target named is T1, Hypoxia inducible factors; HIF-1-alpha, HIF-2-alpha. In words: Inhibition of hypoxia-induced HIF1 activation in human LN229 cells expressing HRE-AP reporter gene at 10 uM preincubated for 1 hr under normoxia condition followed by 24 hrs incubation under hypoxia condition by HRE-luciferase reporter assay relative to control; values are per cent of control.

Experiment [3] has the same target. In words: Inhibition of hypoxia-induced HIF1 activation in human LN229 cells expressing HRE-AP reporter gene at 2.5 uM preincubated for 1 hr under normoxia condition followed by 24 hrs incubation under hypoxia condition by HRE-luciferase reporter assay relative to control; values are per cent of control.
For experiment [4] the target is unchanged. In words: Inhibition of hypoxia-induced HIF1 activation in human LN229 cells expressing HRE-AP reporter gene at 5 uM preincubated for 1 hr under normoxia condition followed by 24 hrs incubation under hypoxia condition by HRE-luciferase reporter assay relative to control; values are per cent of control.

On to `COc1c(CN(Cc2ccccc2)S(=O)(=O)c2cc(Cl)ccc2Cl)ccc2c1OC(C)(C)C=C2`, for which the Activity in experiment [1] turned out to be 35%.
Still for that read-out and setting: with `COc1c(CN(C(=O)c2cccs2)c2ccccc2)ccc2c1OC(C)(C)C=C2` the figure was 61.8%; with `CC1(C)C=Cc2cc(/C=N/O)ccc2O1`, 91.4%; with `COc1c(CN(Cc2ccccc2)S(=O)(=O)c2ccc(C)cc2)ccc2c1OC(C)(C)C=C2`, 40.4%.
As for `COc1ccc(S(=O)(=O)N(Cc2ccccc2)Cc2ccc3c(c2)C=CC(C)(C)O3)cc1OC`, the residual activity in experiment [2] was determined as 15%; in experiment [3] it was 54%; in experiment [4], 26%.
Consider `CC1(C)C=Cc2cc(CN(c3ccccc3)S(=O)(=O)c3cccc4ccccc34)ccc2O1`, for which the residual activity was 29% in experiment [2], 55% in experiment [3] and 75% in experiment [4].
On to `CC1(C)C=Cc2cc(C(O)c3cn(CCNc4ccc([N+](=O)[O-])c5nonc45)nn3)ccc2O1` (centres undefined), for which the Activity in experiment [1] was 116%.
For the compound `CC(C)N(Cc1ccc2c(c1)C=CC(C)(C)O2)C(=O)c1cccs1`, the Activity in experiment [1] came out at 46.2%.
`CC1(C)C=Cc2cc(C(O)n3cc(-c4ccccc4)nn3)ccc2O1` (centres undefined): in experiment [1], the Activity was 106%.
Take `COc1ccc(S(=O)(=O)N(Cc2ccccc2)Cc2ccc3c(c2OC)OC(C)(C)C=C3)cc1OC`: in experiment [1], the Activity was determined as 68.5%.
`CC1(C)C=Cc2cc(CN(C3CCCCC3)S(=O)(=O)c3cccc4ccccc34)ccc2O1`: the residual activity came out at 37% in experiment [2], 68% in experiment [3] and 37% in experiment [4].
Turning to `COc1c(CN(c2ccccc2)S(=O)(=O)c2ccc(C)cc2)ccc2c1OC(C)(C)C=C2`, the Activity in experiment [1] stood at 58.4%.
Regarding `COc1ccc(Cl)cc1S(=O)(=O)N(Cc1ccccc1)Cc1ccc2c(c1)C=CC(C)(C)O2`, the residual activity in experiment [2] turned out to be 50%; in experiment [3], 66%; in experiment [4], 78%.
Consider `COc1c(CN(c2ccccc2)S(=O)(=O)c2ccc([N+](=O)[O-])cc2)ccc2c1OC(C)(C)C=C2`, for which, in experiment [1], the Activity was determined as 72.4%.
Turning to `COc1c(CN(Cc2ccccc2)C(=O)c2cccs2)ccc2c1OC(C)(C)C=C2`, the Activity in experiment [1] was 67.5%.
Same read-out and setting: with `CC1(C)C=Cc2cc(CN(C(=O)c3ccc(Br)cc3)c3ccccc3)ccc2O1` the figure was 57.6%.
On to `CC1(C)C=Cc2cc(CN(C3CCCCC3)S(=O)(=O)c3ccc(Oc4c(Cl)cccc4[N+](=O)[O-])cc3)ccc2O1`, for which the figures for the residual activity in experiment [2], in experiment [3] and in experiment [4] were 49%, 73% and 49%, respectively.
In the case of `CC(C)CN(Cc1ccc2c(c1)C=CC(C)(C)O2)S(=O)(=O)c1ccc(Br)cc1OC(F)(F)F`, the residual activity worked out at 24% in experiment [2], 49% in experiment [3] and 57% in experiment [4].
For `CC(C)N(Cc1ccc2c(c1)C=CC(C)(C)O2)S(=O)(=O)c1cc(Cl)ccc1Cl`, the Activity in experiment [1] came to 41.9%.
On to `COc1c(CN(C(=O)c2ccc(Br)cc2)c2ccccc2)ccc2c1OC(C)(C)C=C2`, for which the Activity in experiment [1] was 63.2%.
As to `COc1c(/C=N/O)ccc2c1OC(C)(C)C=C2`, the Activity in experiment [1] was found to be 89.4%.
For the compound `CC1(C)C=Cc2cc(C(c3ccccc3)n3cnc4ncccc43)ccc2O1` (centres undefined), the Activity in experiment [1] amounted to 83.5%.
As for `CC1(C)C=Cc2cc(C(O)c3cn(C(C)(C)C)nn3)ccc2O1` (centres undefined), the Activity in experiment [1] came out at 90.7%.
Still for that read-out and setting: with `CCN(CC)C(=O)OCn1cc(C(O)c2ccc3c(c2)C=CC(C)(C)O3)nn1` (centres undefined) the figure was 97.7%.
As for `CC1(C)C=Cc2cc(CN(C3CCCCC3)S(=O)(=O)c3ccc(Br)cc3OC(F)(F)F)ccc2O1`, the residual activity in experiment [2] came out at 61%; in experiment [3], 79%; in experiment [4], 75%.
As to `COc1c(C(C(C)C)n2ccnc2)ccc2c1C=CC(C)(C)O2` (centres undefined), the Activity in experiment [1] was 135%.
On the same count and under the same terms, the value for `CC(O)c1ccc2c(c1)C=CC(C)(C)O2` (centres undefined) was 94.9%.
In the case of `CC1(C)C=Cc2cc(CN(c3ccccc3)S(=O)(=O)c3ccc([N+](=O)[O-])cc3)ccc2O1`, the residual activity in experiment [2] was 50%; in experiment [3] it was 78%; in experiment [4] it was 66%.
Turning to `COc1c(CN(Cc2ccccc2)C(C)=O)ccc2c1OC(C)(C)C=C2`, the Activity in experiment [1] amounted to 93.1%.
Still for that read-out and setting: with `C=Cc1ccc2c(c1)C=CC(C)(C)O2` the figure was 98.2%; with `Cc1ccc(S(=O)(=O)N(Cc2ccc3c(c2)C=CC(C)(C)O3)C(C)C)cc1`, 55%.
`CC1(C)C=Cc2cc(CN(c3ccccc3)S(=O)(=O)c3ccc(Oc4c(Cl)cccc4[N+](=O)[O-])cc3)ccc2O1`: the residual activity in experiment [2] turned out to be 27%; in experiment [3], 40%; in experiment [4] it was 21%.
On to `CC(C)N(Cc1ccc2c(c1)C=CC(C)(C)O2)C(=O)c1ccc(Br)cc1`, for which the Activity in experiment [1] worked out at 63.9%.
Take `CC(C)CN(Cc1ccc2c(c1)C=CC(C)(C)O2)S(=O)(=O)c1ccc(Oc2c(Cl)cccc2[N+](=O)[O-])cc1`: the results for the residual activity in experiment [2], in experiment [3] and in experiment [4] were 24%, 34% and 23%, respectively.
`CCOC(OCC)c1ccc2c(c1OC)OC(C)(C)C=C2`: the Activity in experiment [1] turned out to be 105%.
For `CC1(C)C=Cc2cc(C(c3ccccc3)n3ccnc3)ccc2O1` (centres undefined), in experiment [1], the Activity was determined as 88.9%.
As to `COc1ccc(S(=O)(=O)N(Cc2ccc3c(c2)C=CC(C)(C)O3)C(C)C)cc1OC`, in experiment [1], the Activity stood at 64.7%.
As to `CC(c1ccc2c(c1)C=CC(C)(C)O2)n1cnc2ncccc21` (centres undefined), the Activity in experiment [1] worked out at 76.9%.
Same read-out and setting: the value for `CC(c1ccc2c(c1)C=CC(C)(C)O2)n1ccnc1` (centres undefined) was 86.6%.
On to `CC1(C)C=Cc2cc(CN(C3CCCCC3)S(=O)(=O)c3cc(Cl)ccc3Cl)ccc2O1`, for which the figures for the residual activity in experiment [2], in experiment [3] and in experiment [4] were 24%, 54% and 60%, respectively.
Take `CC(=O)N(Cc1ccc2c(c1)C=CC(C)(C)O2)C(C)C`: in experiment [1], the Activity came to 105%.
Consider `COc1ccc(S(=O)(=O)N(Cc2ccc3c(c2)C=CC(C)(C)O3)C2CCCCC2)cc1OC`, for which the residual activity came out at 4% in experiment [2], 44% in experiment [3] and 17% in experiment [4].
Consider `CC1(C)C=Cc2cc(C(O)c3cn(Cc4ccccc4)nn3)ccc2O1` (centres undefined), for which the Activity in experiment [1] was 88.8%.
For the compound `CC1(C)C=Cc2cc(CN(C(=O)c3cccs3)c3ccccc3)ccc2O1`, in experiment [1], the Activity amounted to 79.1%.
As for `COc1c(C(C)n2cnc3ncccc32)ccc2c1C=CC(C)(C)O2` (centres undefined), the Activity in experiment [1] was found to be 95.7%.
Regarding `CC1(C)C=Cc2cc(C(O)c3cn(C45CC6CC(CC(C6)C4)C5)nn3)ccc2O1` (centres undefined), the Activity in experiment [1] is 101%.
In the case of `CC1(C)C=Cc2cc(CN(C3CCCCC3)S(=O)(=O)c3ccc([N+](=O)[O-])cc3)ccc2O1`, the residual activity came to 33% in experiment [2], 68% in experiment [3] and 53% in experiment [4].
In the same order, the values of `CC1(C)C=Cc2cc(CN(Cc3ccccc3)S(=O)(=O)c3ccc([N+](=O)[O-])cc3)ccc2O1` are 27%, 47% and 35%.
As for `COc1c(CN(c2ccccc2)S(=O)(=O)c2cc(Cl)ccc2Cl)ccc2c1OC(C)(C)C=C2`, in experiment [1], the Activity was found to be 51.5%.
Still for that read-out and setting: the value for `CC(=O)N(Cc1ccc2c(c1)C=CC(C)(C)O2)c1ccccc1` was 91.5%; that for `COc1c(C(C)n2cnc3cc(Cl)ccc32)ccc2c1C=CC(C)(C)O2` (centres undefined) was 55.7%.
For the compound `CC1(C)C=Cc2cc(CN(Cc3ccccc3)S(=O)(=O)c3ccc(Oc4c(Cl)cccc4[N+](=O)[O-])cc3)ccc2O1`, the residual activity was determined as 27% in experiment [2], 54% in experiment [3] and 51% in experiment [4].
As to `CC1(C)C=Cc2cc(C(c3ccccc3)n3cnc4cc(Cl)ccc43)ccc2O1` (centres undefined), in experiment [1], the Activity was determined as 87.9%.
Still for that read-out and setting: the value for `CC(C)N(Cc1ccc2c(c1)C=CC(C)(C)O2)S(=O)(=O)c1ccc([N+](=O)[O-])cc1` was 43.2%.
For `COc1ccc(S(=O)(=O)N(Cc2ccccc2)Cc2ccc3c(c2)C=CC(C)(C)O3)c(OC)c1`, the residual activity in experiment [2] turned out to be 20%; in experiment [3], 60%; in experiment [4] it was 54%.
Regarding `CC1(C)C=Cc2cc(C(O)c3cn(CCOc4ccc5ccc(=O)oc5c4)nn3)ccc2O1` (centres undefined), the Activity in experiment [1] amounted to 117%.
As to `COc1c(CN(C(C)=O)c2ccccc2)ccc2c1OC(C)(C)C=C2`, the Activity in experiment [1] came out at 108%.
In the case of `COc1ccc(Cl)cc1S(=O)(=O)N(Cc1ccc2c(c1)C=CC(C)(C)O2)CC(C)C`, the residual activity turned out to be 73% in experiment [2], 81% in experiment [3] and 90% in experiment [4].
In the same order, the values of `COc1ccc(Cl)cc1S(=O)(=O)N(Cc1ccc2c(c1)C=CC(C)(C)O2)c1ccccc1` are 28%, 61% and 56%.
Take `COc1c(C(C)n2ccnc2)ccc2c1C=CC(C)(C)O2` (centres undefined): the Activity in experiment [1] was determined as 104%.
For `COc1c(C(C(C)C)n2cnc3ncccc32)ccc2c1C=CC(C)(C)O2` (centres undefined), the Activity in experiment [1] was determined as 88.8%.
Turning to `COc1c(CN(Cc2ccccc2)S(=O)(=O)c2ccc([N+](=O)[O-])cc2)ccc2c1OC(C)(C)C=C2`, the Activity in experiment [1] was 62.2%.
For the compound `COc1ccc(S(=O)(=O)N(Cc2ccc3c(c2OC)OC(C)(C)C=C3)c2ccccc2)cc1OC`, in experiment [1], the Activity was 48.6%.
